Assay results reported in ChEMBL document CHEMBL5724801, “EUbOPEN Chemogenomics Library - Multiplex” (2024).
Several values for one entry are separate records, joined by “and”; a condition that tells them apart may be missing. Equal entries are not always repeated.

System: U2OS
Experiment: Multiplex assay against U2OS
Format: toxicity, cell-based
Details: human
In short: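 Cells stained live at seeding with Hoechst33342, BioTracker Green Microtubule Cytoskeleton Dye, MitoTracker Red and Annexin V Alexa Fluor 680 were imaged on a CQ1 microscope at 37°C and 5% CO2 after compound addition. Their classification by CellPathfinder machine-learning gating ran from Hoechst high-intensity objects versus normal cells, to healthy, pyknosed or fragmented nuclei among normal cells, to mitotic or apoptotic among pyknosed cells. Tubulin, mitochondrial-mass and membrane-permeability phenotypes are per cents of healthy-nucleus cells.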

[1] = 12 h, 1 µM, compound concentration 1 uM
[2] = 12 h, 10 µM, compound concentration 10 uM
[3] = 24 h, 1 µM, compound concentration 1 uM
[4] = 24 h, 10 µM, compound concentration 10 uM
[5] = 48 h, 1 µM, compound concentration 1 uM
[6] = 48 h, 10 µM, compound concentration 10 uM

## COCCNc1cc(NC(=O)N2CCCc3cc(CN4CCN(C)CC4=O)c(C=O)nc32)ncc1C#N [FGF401]
[1]
  Population Apoptotic (%): 50% and 42.86%
  Population Fragmented Nuclei (%): 2.96% and 1.3%
  Population Healthy Nuclei (%): 87.87% and 85.06%
  Population Hoechst High Intensity Objects (%): 0%
  Population Membrane Permeable-Phenotype (%): 2.15% and 0%
  Population Mitochondria Different-Phenotype (%): 0% and 2.29%
  Population Mitotic Cells (%): 50% and 57.14%
  Population Normal (%): 100%
  Population Pyknosed Nuclei (%): 9.16% and 13.64%
  Population Tubulin-Different-Phenotype (%): 2.15% and 0.76%
  Total Cell Count: 371 and 154
[2]
  Population Apoptotic (%): 37.5% and 26.32%
  Population Fragmented Nuclei (%): 0.72% and 5.88%
  Population Healthy Nuclei (%): 91.65% and 82.94%
  Population Hoechst High Intensity Objects (%): 0.24% and 0%
  Population Membrane Permeable-Phenotype (%): 1.3% and 4.26%
  Population Mitochondria Different-Phenotype (%): 0% and 3.55%
  Population Mitotic Cells (%): 62.5% and 73.68%
  Population Normal (%): 99.76% and 100%
  Population Pyknosed Nuclei (%): 7.64% and 11.18%
  Population Tubulin-Different-Phenotype (%): 0.52% and 0%
  Total Cell Count: 420 and 170
[3]
  Population Apoptotic (%): 48.94% and 42.31%
  Population Fragmented Nuclei (%): 1.93% and 2.97%
  Population Healthy Nuclei (%): 88.97% and 84.16%
  Population Hoechst High Intensity Objects (%): 0.19% and 0%
  Population Membrane Permeable-Phenotype (%): 0.87% and 1.18%
  Population Mitochondria Different-Phenotype (%): 0.87% and 4.71%
  Population Mitotic Cells (%): 51.06% and 57.69%
  Population Normal (%): 99.81% and 100%
  Population Pyknosed Nuclei (%): 9.09% and 12.87%
  Population Tubulin-Different-Phenotype (%): 0.87% and 0%
  Total Cell Count: 518 and 202
[4]
  Population Apoptotic (%): 43.18% and 34.29%
  Population Fragmented Nuclei (%): 1.85% and 3.54%
  Population Healthy Nuclei (%): 90.04% and 80.97%
  Population Hoechst High Intensity Objects (%): 0%
  Population Membrane Permeable-Phenotype (%): 1.23% and 2.19%
  Population Mitochondria Different-Phenotype (%): 0% and 3.28%
  Population Mitotic Cells (%): 56.82% and 65.71%
  Population Normal (%): 100%
  Population Pyknosed Nuclei (%): 8.12% and 15.49%
  Population Tubulin-Different-Phenotype (%): 0.61% and 1.09%
  Total Cell Count: 542 and 226
[5]
  Population Apoptotic (%): 45.12% and 50%
  Population Fragmented Nuclei (%): 4.25% and 1.54%
  Population Healthy Nuclei (%): 87.05% and 87.38%
  Population Hoechst High Intensity Objects (%): 0%
  Population Membrane Permeable-Phenotype (%): 0.73% and 3.17%
  Population Mitochondria Different-Phenotype (%): 0.49% and 4.23%
  Population Mitotic Cells (%): 54.88% and 50%
  Population Normal (%): 100%
  Population Pyknosed Nuclei (%): 8.7% and 11.08%
  Population Tubulin-Different-Phenotype (%): 0.73% and 0.7%
  Total Cell Count: 942 and 325
[6]
  Population Apoptotic (%): 39.42% and 53.49%
  Population Fragmented Nuclei (%): 2% and 2.76%
  Population Healthy Nuclei (%): 87.6% and 86.43%
  Population Hoechst High Intensity Objects (%): 0% and 0.25%
  Population Membrane Permeable-Phenotype (%): 1.14% and 2.62%
  Population Mitochondria Different-Phenotype (%): 0.11% and 1.45%
  Population Mitotic Cells (%): 60.58% and 46.51%
  Population Normal (%): 100% and 99.75%
  Population Pyknosed Nuclei (%): 10.4% and 10.8%
  Population Tubulin-Different-Phenotype (%): 0.91% and 1.16%
  Total Cell Count: 1000 and 399

## CC(=O)NCC(=O)N1[C@@H]2CC[C@H]1c1ccc(Nc3ncc(C(F)(F)F)c(NC4CCC4)n3)cc12 [PF-03814735]
[1]
  Population Apoptotic (%): 43.59% and 56.25%
  Population Fragmented Nuclei (%): 3.86% and 3.61%
  Population Healthy Nuclei (%): 82.46% and 86.75%
  Population Hoechst High Intensity Objects (%): 0%
  Population Membrane Permeable-Phenotype (%): 2.55% and 3.47%
  Population Mitochondria Different-Phenotype (%): 0% and 6.25%
  Population Mitotic Cells (%): 56.41% and 43.75%
  Population Normal (%): 100%
  Population Pyknosed Nuclei (%): 13.68% and 9.64%
  Population Tubulin-Different-Phenotype (%): 2.55% and 1.39%
  Total Cell Count: 285 and 166
[2]
  Population Apoptotic (%): 36.84% and 50%
  Population Fragmented Nuclei (%): 4.71% and 6.5%
  Population Healthy Nuclei (%): 58.45% and 47.97%
  Population Hoechst High Intensity Objects (%): 0.28% and 0%
  Population Membrane Permeable-Phenotype (%): 5.69% and 15.25%
  Population Mitotic Cells (%): 63.16% and 50%
  Population Normal (%): 99.72% and 100%
  Population Pyknosed Nuclei (%): 36.84% and 45.53%
  Population Tubulin-Different-Phenotype (%): 7.58% and 8.47%
  Total Cell Count: 362 and 123
[3]
  Population Apoptotic (%): 52.86% and 55.56%
  Population Fragmented Nuclei (%): 3.18% and 2.94%
  Population Healthy Nuclei (%): 72.08% and 75.88%
  Population Hoechst High Intensity Objects (%): 0.35% and 0%
  Population Membrane Permeable-Phenotype (%): 1.96% and 5.43%
  Population Mitochondria Different-Phenotype (%): 0% and 7.75%
  Population Mitotic Cells (%): 47.14% and 44.44%
  Population Normal (%): 99.65% and 100%
  Population Pyknosed Nuclei (%): 24.73% and 21.18%
  Population Tubulin-Different-Phenotype (%): 0.49% and 3.88%
  Total Cell Count: 284 and 170
[4]
  Population Apoptotic (%): 67.23% and 80%
  Population Fragmented Nuclei (%): 5.92% and 4.1%
  Population Healthy Nuclei (%): 27.04% and 26.23%
  Population Hoechst High Intensity Objects (%): 0% and 0.81%
  Population Membrane Permeable-Phenotype (%): 10.42% and 12.5%
  Population Mitotic Cells (%): 32.77% and 20%
  Population Normal (%): 100% and 99.19%
  Population Pyknosed Nuclei (%): 67.04% and 69.67%
  Total Cell Count: 355 and 123
[5]
  Population Apoptotic (%): 69.39% and 73.33%
  Population Fragmented Nuclei (%): 2.78% and 6.88%
  Population Healthy Nuclei (%): 63.19% and 55.62%
  Population Hoechst High Intensity Objects (%): 0.69% and 0%
  Population Membrane Permeable-Phenotype (%): 3.85% and 7.87%
  Population Mitochondria Different-Phenotype (%): 0% and 15.73%
  Population Mitotic Cells (%): 30.61% and 26.67%
  Population Normal (%): 99.31% and 100%
  Population Pyknosed Nuclei (%): 34.03% and 37.5%
  Population Tubulin-Different-Phenotype (%): 6.04% and 10.11%
  Total Cell Count: 290 and 160
[6]
  Population Apoptotic (%): 78.97% and 93.41%
  Population Fragmented Nuclei (%): 6.71% and 1.74%
  Population Healthy Nuclei (%): 14.29% and 19.13%
  Population Hoechst High Intensity Objects (%): 0%
  Population Membrane Permeable-Phenotype (%): 18.37% and 31.82%
  Population Mitochondria Different-Phenotype (%): 14.29% and 4.55%
  Population Normal (%): 100%
  Population Pyknosed Nuclei (%): 79.01% and 79.13%
  Total Cell Count: 343 and 115
